The source of these data is PubChem BioAssay AID624466 (The Scripps Research Institute Molecular Screening Center, 2012).

Each structure is given as a SMILES string. Values joined by “and” are separate entries in the source; they are usually repeats but may differ in a detail not shown here. Equal entries are not always repeated. Out of some 360,000 compounds screened, about 5,400 (1.5%) were called active.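 Rule for the calls: active = inhibition above a per-plate cutoff, the mean inhibition of test compounds on that plate plus 3 SD (cut at about 49% in these data); inactive = the rest.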 The entries come from a sample that favours actives as a whole.

Trace amine-associated receptor 1 (Homo sapiens), sequence (Q96RJ0 whole entry, looked up): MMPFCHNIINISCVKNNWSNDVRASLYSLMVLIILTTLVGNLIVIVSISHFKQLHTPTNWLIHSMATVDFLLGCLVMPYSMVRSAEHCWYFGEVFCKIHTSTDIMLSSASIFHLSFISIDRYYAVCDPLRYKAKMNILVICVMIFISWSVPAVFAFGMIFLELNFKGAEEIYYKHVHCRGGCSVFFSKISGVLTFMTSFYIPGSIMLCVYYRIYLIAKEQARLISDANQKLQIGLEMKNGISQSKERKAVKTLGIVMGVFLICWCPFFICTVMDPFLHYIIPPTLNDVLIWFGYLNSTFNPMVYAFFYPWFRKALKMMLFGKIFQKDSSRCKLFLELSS

For the assay, the target named is Trace amine-associated receptor 1 (Homo sapiens) (UniProt Q96RJ0). The assay is described as follows: human TAAR1 antagonists, primary screen, Fluo-8 calcium fluorescence, CHO RD-HGA16 cells (AID 624466).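 Note: 0% = DMSO plus EC80 beta-PEA response and 100% = DMSO alone without agonist.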 To be noted: CHO RD-HGA16 TAAR1, Fluo-8 calcium fluorescence, antagonist; at 3 µM; stronger effect = higher value. The method in brief:
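Test system: CHO RD-HGA16 cells bearing hTAAR1 | Reagent: β-PEA, EC80 | Compound dosing: 3 µM, single point | Schedule: Dye loading 75 min at 37 °C, then 30 min room temperature | Signal: Calcium fluorescence with Fluo-8 | Evaluation: Percent inhibition of PEA-evoked calcium signal, max/basal emission ratio | Control set: DMSO-only wells and EC80 β-PEA-stimulated wells | Repeats: Singlicate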
For `NC(=O)c1ccsc1NC(=O)COC(=O)COc1ccc(C=O)cc1`, the inhibition is 24.6% (inactive).

`O=C1C(Sc2cccc(F)c2)=C[C@@]2(O)CC[C@@H](O)[C@]1(Sc1cccc(F)c1)[C@H]2O`: the inhibition is 1.99% (inactive). The value for `O=C(NCc1cccnc1)c1ccc2nc([C@@H]3O[C@H](CO)[C@H](O)[C@H](O)[C@H]3O)[nH]c2c1` was 1.36% (inactive); that for `CCOC(=O)Cn1c2c(n(-c3ccc(F)cc3)c1=O)C=C(c1ccccc1)[C@@H](C)C(C(=O)N(C)C1CCCCC1)=C2` was -25% (inactive). With `CC1CCN(C(=O)c2ncn3c2C(=O)N[C@@H](C)C3)CC1`, the inhibition was -2.44% (inactive). The result for `Cc1ccc(NC(=O)C(=O)NCc2ccc(/C=N/NC(=O)c3c(C)nc4cc(C)ccn34)o2)cc1` reads -9.86% (inactive); that for `Cc1c(Cl)cnc(NC(=O)COC(=O)c2ccc(S(=O)(=O)NCc3ccco3)cc2)c1Cl`, -10.1% (inactive); that for `COc1ccc(CCNc2nc(C)cc(C)n2)cc1OC`, -1.79% (inactive). The value for `CCN1CCN(c2nc(Nc3cc(OC)ccc3OC)nc(Nc3cc(OC)ccc3OC)n2)CC1` was -14.1% (inactive); that for `COc1ccc(C(=O)Nc2nc(-c3ccc(S(=O)(=O)N4CCOCC4)cc3)cs2)cc1` was 60.4% (active). The value for `CC(C)c1ccc(NC(=O)Cn2ncc3ccccc32)cc1` was -7.65% (inactive); that for `COc1ccc(C2=CN(Cc3ccccc3)C(c3ccc(OC)cc3)CC2=O)cc1` (stereo not drawn) was -4.92% (inactive); that for `c1ccc2c(CCN3CCNC[C@H]3Cc3cccc4ccccc34)cccc2c1` was 23.8% (inactive). As to `O=C(N[C@H](Cc1ccccc1)C(=O)N1CCCN(Cc2cccs2)CC1)[C@H]1O[C@@H](n2ccc(=O)[nH]c2=O)[C@H](O)[C@@H]1O`, the inhibition was -9.92% (inactive). The value for `CCC(C)CN1C(=O)CN(S(C)(=O)=O)CC1(C)C(=O)Nc1ccc2c(c1)OCCO2` (stereo not drawn) was -7.39% (inactive); that for `COC(=O)[C@]12C[C@H](CC(=O)NCCc3ccccc3OC)C(=O)N(Cc3ccccc3)C1=C[C@H](C(C)C)O[C@@H]2C1CC1` was -27.5% (inactive); that for `COc1ccc(C(=O)Nc2ccc(C(=O)NCC3CCCO3)cc2)c(OC)c1OC` (stereo not drawn) was -23% (inactive). For `OC(CN=c1sc2ccccc2n1CC(O)COc1ccccc1)COc1ccccc1` (stereo not drawn), the inhibition is 67.2% (active). The result for `O=C(N[C@@H](Cc1ccccc1)C(=O)OCc1ccccc1)c1nc[nH]c1C(=O)N[C@@H](Cc1ccccc1)C(=O)OCc1ccccc1` reads 15.8% (inactive).

Regarding `CC(=O)Nc1cccc(NC(=O)c2ccc3c(c2)CCN3S(C)(=O)=O)c1`, the inhibition is 50% (active).

As to `COc1ccc(S(=O)(=O)Nc2ccc3c(c2)C(=O)N([C@H](C)CO)C[C@H](C)[C@@H](CN(C)C)OCCCC[C@H](C)O3)cc1`, the inhibition is -3.5% (inactive). Consider `COc1cc(NC(=O)C2=CC(c3ccc(C)cc3)=NS(=O)(=O)N2C)cc(OC)c1OC`, for which the inhibition was -7.77% (inactive). In the case of `CCO/C([O-])=N/c1c[n+](N2CCOCC2)no1`, the inhibition was -14.5% (inactive) and -7.68% (inactive).
